Data reported in PubChem BioAssay.
Activity calls are given as the source filed them.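 The calls were made as follows, unless noted: active = NADPH fluorescence slope more negative than the mean of all samples by about 3 SD, 99.7% confidence; inactive = the rest.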

Key:
[1] = inhibitors of TNFa-induced NFkB p65 translocation, primary screen, imaging, HUVEC, MLSMR starter and 10KST1 sets (AID 438;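 active = inhibition above 20% together with a positive visual image hit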;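 also: compound added about 3h40 before a 20 min TNFalpha stimulation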;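 as to inhibition: signal is the nuclear over cytoplasmic p65 intensity ratio per well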); settings: HUVEC TNFa-induced p65 nuclear translocation; cell count: measured here: nuclei count (cytotoxicity indicator), at 2.08 µM; inhibition: at 2 µM, stronger effect = higher value, 0% TNFa-plus-vehicle, 100% no-TNFa wells
[2] = reduction of polyQ htt aggregates in cells – imaging, exon1htt(103Q)mCFP cells, high-content imaging, primary screen (AID 483;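 active = visual image review flags a hit and inhibition of aggregation exceeds 20%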;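 also: compound exposure lasted 3 days before fixation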;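 as to nuclei count: percent of the per-plate median nuclei count of sample wells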); settings: exon1htt(103Q)mCFP cell line, aggregate imaging, at 2 µM; inhibition of aggregation: stronger effect = higher value; nuclei count: measured here: cell count, toxicity
[3] = endothelial E-selectin expression blockers – imaging, HUVEC, immunofluorescence, MLSMR starter and 10KST1 sets, primary screen (AID 487;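 active = visually confirmed hit in the image check and inhibition above 20%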;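 as to inhibition: signal is fraction of cell area covered by stained E-selectin grains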;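 as to nuclei count: 100% = median nuclei count of all wells on the same plate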); settings: HUVEC TNFalpha-induced E-selectin immunofluorescence imaging, at 2 µM; inhibition: stronger effect = higher value; nuclei count: measured here: cell number, toxicity
[4] = target: Voltage-gated potassium channel subunit beta-2 (Rattus norvegicus) (UniProt P62483); test: inhibitors of rat Kvbeta2 reductase activity – biochemical, NADPH fluorescence, primary screen (AID 622;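 active = fluorescence slope higher than the sample average by over 3 SD, cut at about -0.22 in these data, passing the limit was not always enough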;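 also: slope of raw intensity against log time taken from 70 to 1610 s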); settings: recombinant KvBeta, 4-cyanobenzaldehyde reduction, at 10 µM, stronger effect = higher value
Sequence of Voltage-gated potassium channel subunit beta-2 (Rattus norvegicus) (P62483 whole entry, looked up): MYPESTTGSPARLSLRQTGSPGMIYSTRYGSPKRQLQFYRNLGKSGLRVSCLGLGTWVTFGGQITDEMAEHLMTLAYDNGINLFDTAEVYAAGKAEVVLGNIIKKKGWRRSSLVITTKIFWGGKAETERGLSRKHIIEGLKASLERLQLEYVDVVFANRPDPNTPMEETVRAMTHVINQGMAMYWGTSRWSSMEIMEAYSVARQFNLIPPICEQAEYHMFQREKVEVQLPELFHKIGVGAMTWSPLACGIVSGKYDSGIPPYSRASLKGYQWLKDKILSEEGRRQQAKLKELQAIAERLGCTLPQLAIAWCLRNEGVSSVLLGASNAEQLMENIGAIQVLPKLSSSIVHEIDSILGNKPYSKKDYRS

[5] = target: Voltage-gated potassium channel subunit beta-2 (Rattus norvegicus) (UniProt P62483); test: enhancers of rat Kvbeta2 NADPH turnover – biochemical, NADPH fluorescence, primary screen (AID 623); settings: Recombinant KvBeta, NADPH fluorescence decrease slope, 10 min; at 10 µM; stronger effect = lower value;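 also: fluorescence intensity change per second fitted from 20 to 320 s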
[6] = target: Muscarinic acetylcholine receptor M4 (Homo sapiens) (UniProt P08173); test: M4-linked GIRK flux change, two-sided – cell-based, HEK293 M4/GIRK, thallium flux, BTC-AM, M4 allosteric agonist project, primary screen (AID 625;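 active = fluorescence slope after compound addition differing from the mean of all tested samples at 99.7% confidence, mostly higher but some lower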;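 also: thallium influx through GIRK channels coupled to M4 in HEK293 cells with BTC-AM dye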); settings: at 10 µM, actives lie on both sides
Sequence of Muscarinic acetylcholine receptor M4 (Homo sapiens) (P08173 whole entry, looked up): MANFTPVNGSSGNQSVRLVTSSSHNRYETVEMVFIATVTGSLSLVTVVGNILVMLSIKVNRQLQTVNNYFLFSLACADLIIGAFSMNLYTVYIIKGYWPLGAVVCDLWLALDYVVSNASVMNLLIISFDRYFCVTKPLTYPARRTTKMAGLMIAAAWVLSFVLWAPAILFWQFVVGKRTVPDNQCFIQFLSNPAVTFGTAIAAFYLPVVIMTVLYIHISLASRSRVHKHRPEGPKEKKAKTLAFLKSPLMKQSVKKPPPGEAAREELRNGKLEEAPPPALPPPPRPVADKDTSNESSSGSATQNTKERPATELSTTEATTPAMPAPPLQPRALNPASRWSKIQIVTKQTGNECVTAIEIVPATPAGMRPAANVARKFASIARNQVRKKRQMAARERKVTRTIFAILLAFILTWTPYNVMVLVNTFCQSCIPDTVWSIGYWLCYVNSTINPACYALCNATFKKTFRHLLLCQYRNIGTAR
Procedure, shortened: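 Assay system: HEK293 cells with M4 receptor and GIRK channels / Controls: carbachol and DMSO controls / Schedule: 1 h dye loading, 2 min kinetic read / Technique: kinetic fluorescence with BTC-AM dye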

[7] = blockers of RIG-like receptor reporter activation – cell-based, Sendai virus stimulus, luciferase, 10K MLSCN set, TLR/RLR signaling modifier project, primary screen (AID 602276;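 active = inhibition at or above 50% at 10 µM; inactive = inhibition below 50%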;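 also: firefly luciferase from ISG56 promoter only with Renilla not read in this screen; 0% = Sendai virus plus DMSO and 100% = medium plus DMSO without virus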); settings: HEK293 RL24 IRF3 luciferase reporter, at 10 µM, stronger effect = higher value
[8] = TLR3 IRF3 reporter activation blockers – cell-based, poly I:C stimulus, luciferase, 10K MLSCN set, primary screen (AID 602277;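 active = inhibition of the reporter signal at or above 50%; inactive = inhibition below 50%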); settings: HEK293-TLR3 RL24 IRF3 luciferase reporter, at 10 µM, stronger effect = higher value

O=C(NCc1cccnc1)c1ccccc1Br
cell count [1]: 397
inhibition [1]: -0.5% (inactive)
inhibition of aggregation [2]: 4.6% (inactive)
nuclei count [2]: 104%
inhibition [3]: -18.8% (inactive)
nuclei count [3]: 112%
fluorescence slope [4]: -0.521 (inactive)
NADPH fluorescence slope [5]: -1.1e-05 (inactive)
fluorescence slope [6]: 0.00504 (inactive)
inhibition [7]: 15.2% (inactive)
inhibition [8]: 20.8% (inactive)

O=C(CCCCn1c(=O)[nH]c2ccsc2c1=O)NCc1cccnc1
cell count [1]: 684
inhibition [1]: -1% (inactive)
inhibition of aggregation [2]: 5% (inactive)
nuclei count [2]: 99.7%
inhibition [3]: 3.5% (inactive)
nuclei count [3]: 119%
fluorescence slope [4]: -0.46 (inactive)
NADPH fluorescence slope [5]: -5.1e-05 (inactive)
fluorescence slope [6]: 0.00456 (inactive)
inhibition [7]: 17% (inactive)
inhibition [8]: 15.3% (inactive)

CCOC(=O)c1c(NC(=O)c2ccoc2C)sc2c1CCC2
cell count [1]: 310
inhibition [1]: 0% (inactive)
inhibition of aggregation [2]: -0.4% (inactive)
nuclei count [2]: 96.2%
inhibition [3]: -3.2% (inactive)
nuclei count [3]: 96.3%
fluorescence slope [4]: -0.407 (inactive)
NADPH fluorescence slope [5]: -1.2e-05 (inactive)
fluorescence slope [6]: 0.00584 (inactive)
inhibition [7]: 15.7% (inactive)
inhibition [8]: -10.1% (inactive)

COc1ccccc1C(=O)Nc1ccc(S(=O)(=O)N2CCOCC2)cc1
cell count [1]: 353
inhibition [1]: -6% (inactive)
inhibition of aggregation [2]: 21.1% (inactive)
nuclei count [2]: 61.9%
inhibition [3]: -85.7% (inactive)
nuclei count [3]: 105%
fluorescence slope [4]: -0.571 (inactive)
NADPH fluorescence slope [5]: -5.6e-05 (inactive)
fluorescence slope [6]: 0.00422 (inactive)
inhibition [7]: 10.8% (inactive)
inhibition [8]: 0.189% (inactive)

COc1cccc(C2=NOC(C(=O)Nc3ccc(C(C)=O)cc3)C2)c1 (stereo not drawn)
cell count [1]: 808
inhibition [1]: -16.3% (inactive)
inhibition of aggregation [2]: -6.4% (inactive)
nuclei count [2]: 107%
inhibition [3]: -49.8% (inactive)
nuclei count [3]: 80%
fluorescence slope [4]: -0.583 (inactive)
NADPH fluorescence slope [5]: 2.1e-05 (inactive)
fluorescence slope [6]: 0.00535 (inactive)
inhibition [7]: -34.2% (inactive)
inhibition [8]: -61.5% (inactive)

CCc1ncc(C(O)c2cccc(OC)c2OC)n1C (stereo not drawn)
cell count [1]: 335
inhibition [1]: 2.8% (inactive)
inhibition of aggregation [2]: 7.4% (inactive)
nuclei count [2]: 96.1%
inhibition [3]: 17.7% (inactive)
nuclei count [3]: 126%
fluorescence slope [4]: -0.451 (inactive)
NADPH fluorescence slope [5]: -2.7e-05 (inactive)
fluorescence slope [6]: 0.00484 (inactive)
inhibition [7]: 23.2% (inactive)
inhibition [8]: 24% (inactive)

CCCCCc1c(O)c2ccccc2[nH]c1=O
cell count [1]: 596
inhibition [1]: -9.8% (inactive)
inhibition of aggregation [2]: -15.9% (inactive)
nuclei count [2]: 109%
inhibition [3]: -4.6% (inactive)
nuclei count [3]: 87%
fluorescence slope [4]: -0.565 (inactive)
NADPH fluorescence slope [5]: -9.6e-05 (inactive)
fluorescence slope [6]: 0.00337 (inactive)
inhibition [7]: 11.7% (inactive)
inhibition [8]: 13.8% (inactive)

CC1CCN(C(=O)Cn2c(=O)oc3ccccc32)CC1
cell count [1]: 322
inhibition [1]: -0.6% (inactive)
inhibition of aggregation [2]: 15.4% (inactive)
nuclei count [2]: 100%
inhibition [3]: -222% (inactive)
nuclei count [3]: 104%
fluorescence slope [4]: -0.57 (inactive)
NADPH fluorescence slope [5]: 4.8e-06 (inactive)
fluorescence slope [6]: 0.00554 (inactive)
inhibition [7]: -14.5% (inactive)
inhibition [8]: -12.5% (inactive)

CCn1c(CSc2ncccn2)nnc1SCC(=O)N1c2ccccc2CC1C (stereo not drawn)
cell count [1]: 644
inhibition [1]: 27.9% (active)
inhibition of aggregation [2]: -1.3% (inactive)
nuclei count [2]: 103%
inhibition [3]: -3.3% (inactive)
nuclei count [3]: 95.8%
fluorescence slope [4]: -0.446 (inactive)
NADPH fluorescence slope [5]: -7.9e-06 (inactive)
fluorescence slope [6]: 0.00475 (inactive)
inhibition [7]: 12.2% (inactive)
inhibition [8]: 0.579% (inactive)

COc1ccccc1NC(=O)CC(NCc1ccccc1)C(=O)O (stereo not drawn)
cell count [1]: 405
inhibition [1]: -8.3% (inactive)
inhibition of aggregation [2]: -9.7% (inactive)
nuclei count [2]: 63.1%
inhibition [3]: 14.4% (inactive)
nuclei count [3]: 100%
fluorescence slope [4]: -0.223 (inactive)
NADPH fluorescence slope [5]: -1.3e-05 (inactive)
fluorescence slope [6]: 0.00589 (inactive)
inhibition [7]: 8.88% (inactive)
inhibition [8]: 5.77% (inactive)

Cc1nc(NCc2ccccn2)c2ccccc2n1
cell count [1]: 416
inhibition [1]: -13.6% (inactive)
inhibition of aggregation [2]: 13% (inactive)
nuclei count [2]: 69.7%
inhibition [3]: -49.1% (inactive)
nuclei count [3]: 121%
fluorescence slope [4]: -0.572 (inactive)
NADPH fluorescence slope [5]: -4.7e-05 (inactive)
fluorescence slope [6]: 0.00634 (inactive)
inhibition [7]: 4.35% (inactive)
inhibition [8]: -44.1% (inactive)

O=c1c2cn[nH]c2nc(SCc2ccc3c(c2)OCCO3)n1-c1ccccc1
cell count [1]: 488
inhibition [1]: 15.8% (inactive)
inhibition of aggregation [2]: 4.8% (inactive)
nuclei count [2]: 112%
inhibition [3]: -27.1% (inactive)
nuclei count [3]: 107%
fluorescence slope [4]: -0.508 (inactive)
NADPH fluorescence slope [5]: 1.3e-05 (inactive)
fluorescence slope [6]: 0.0074 (inactive)
inhibition [7]: 7.97% (inactive)
inhibition [8]: 9.23% (inactive)

C=CCN1C(=O)/C(=C2\SC(N3CCOCC3)=NC2=O)c2cc(Br)ccc21
cell count [1]: 418
inhibition [1]: 3.5% (inactive)
inhibition of aggregation [2]: 22.3% (inactive)
nuclei count [2]: 100%
inhibition [3]: -76% (inactive)
nuclei count [3]: 86.1%
fluorescence slope [4]: -0.519 (inactive)
NADPH fluorescence slope [5]: -8.4e-05 (inactive)
fluorescence slope [6]: 0.00286 (inactive)
inhibition [7]: -11.1% (inactive)
inhibition [8]: -37.3% (inactive)
